Measured values as given in ChEMBL document CHEMBL1122798, “Trypanocidal 1,3-arylene diketone bis(guanylhydrazone)s. Structure-activity relationships among substituted and heterocyclic analogues” (1984).

Columns and labels:
Format in all cases: functional
Mus musculus [1] = assay: Compound was tested for Trypanocidal Activity in mice at 0.6 mg/kg; 20/30
Mus musculus [2] = assay: Compound was tested for Trypanocidal Activity in mice at 4 mg/kg; 9/10
Mus musculus [3] = assay: Compound was tested for Trypanocidal Activity in mice at 0.25 mg/kg; 0/30
Mus musculus [4] = assay: Compound was tested for Trypanocidal Activity in mice at 40 mg/kg; 0/5
Mus musculus [5] = assay: Compound was tested for Trypanocidal Activity in mice at 1.5 mg/kg; 10/10
Mus musculus [6] = species: Mus musculus; assay: Effective dose against Trypanosoma brucei infection in mice
Summary of the method: (§1)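 Female Swiss-Webster mice (20–25 g) were infected ip with 5×10^4 T. brucei EATRO 110 organisms in fresh mouse blood diluted with minimum essential medium. Groups of 5 or 10 received a single ip dose in normal saline (solution or milled suspension, 20 μL/g) 6 h post-infection. Deaths within 72 h were scored as toxic. Survivors aparasitemic at 28 days (tail-blood wet films, phase contrast) counted as cures. ED50 was computed by Bliss/Litchfield–Wilcoxon, excluding toxic dosages.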

Mus musculus [7] = assay: Compound was tested for Trypanocidal Activity in mice at 0.4 mg/kg; 19/35
Mus musculus [8] = assay: Compound was tested for Trypanocidal Activity in mice at 10 mg/kg; 10/10
Mus musculus [9] = assay: Compound was tested for Trypanocidal Activity in mice at 15 mg/kg; 10/10
Mus musculus [10] = assay: Compound was tested for Trypanocidal Activity in mice at 2.5 mg/kg; 20/20
Mus musculus [11] = assay: Compound was tested for Trypanocidal Activity in mice at 6 mg/kg; 20/20
Mus musculus [12] = assay: Compound was tested for Trypanocidal Activity in mice at 60 mg/kg; 0/5
Mus musculus [13] = assay: Compound was tested for Trypanocidal Activity in mice at 1.0 mg/kg; 8/10
Mus musculus [14] = assay: Compound was tested for Trypanocidal Activity in mice at 25 mg/kg; 4/5
Mus musculus [15] = assay: Compound was tested for Trypanocidal Activity in mice at 0.15 mg/kg; 0/10
Mus musculus [16] = assay: Compound was tested for Trypanocidal Activity in mice at 0.6 mg/kg; 23/25
Mus musculus [17] = assay: Compound was tested for Trypanocidal Activity in mice at 15 mg/kg; 3/5
Mus musculus [18] = assay: Compound was tested for Trypanocidal Activity in mice at 10 mg/kg; 5/5
Mus musculus [19] = assay: Compound was tested for Trypanocidal Activity in mice at 1.5 mg/kg; 19/20
Mus musculus [20] = assay: Compound was tested for Trypanocidal Activity in mice at 25 mg/kg; 3/5
Mus musculus [21] = assay: Compound was tested for Trypanocidal Activity in mice at 2.5 mg/kg; 9/10
Mus musculus [22] = assay: Compound was tested for Trypanocidal Activity in mice at 0.1 mg/kg; 1/10
Mus musculus [23] = assay: Compound was tested for Trypanocidal Activity in mice at 40 mg/kg; 5/5
Mus musculus [24] = assay: Compound was tested for Trypanocidal Activity in mice at 0.06 mg/kg; 0/10
Mus musculus [25] = assay: Compound was tested for Trypanocidal Activity in mice at 0.15 mg/kg; 6/20
Mus musculus [26] = assay: Compound was tested for Trypanocidal Activity in mice at 4 mg/kg; 10/10
Mus musculus [27] = assay: Compound was tested for Trypanocidal Activity in mice at 1.0 mg/kg; 9/10
Mus musculus [28] = assay: Compound was tested for Trypanocidal Activity in mice at 150 mg/kg; 3/5
Mus musculus [29] = assay: Compound was tested for Trypanocidal Activity in mice at 100 mg/kg; 5/5
Mus musculus [30] = assay: Compound was tested for Trypanocidal Activity in mice at 0.25 mg/kg; 28/40
Mus musculus [31] = assay: Compound was tested for Trypanocidal Activity in mice at 0.4 mg/kg; 24/45
Mus musculus [32] = assay: Compound was tested for Trypanocidal Activity in mice at 60 mg/kg; 5/5
Mus musculus [33] = assay: Compound was tested for Trypanocidal Activity in mice at 6 mg/kg; 10/10
Mus musculus [34] = assay: Compound was tested for Trypanocidal Activity in mice at 1.5 mg/kg; 0/10
Mus musculus [35] = assay: Compound was tested for Trypanocidal Activity in mice at 25 mg/kg; 10/10
Mus musculus [36] = assay: Compound was tested for Trypanocidal Activity in mice at 2.5 mg/kg; 6/25
Mus musculus [37] = assay: Compound was tested for Trypanocidal Activity in mice at 40 mg/kg; 9/10
Mus musculus [38] = assay: Compound was tested for Trypanocidal Activity in mice at 4 mg/kg; 24/45
Mus musculus [39] = assay: Compound was tested for Trypanocidal Activity in mice at 10 mg/kg; 22/30
Mus musculus [40] = assay: Compound was tested for Trypanocidal Activity in mice at 100 mg/kg; 1/5
Mus musculus [41] = assay: Compound was tested for Trypanocidal Activity in mice at 60 mg/kg; 7/10; summary of the method: as §1
Mus musculus [42] = assay: Compound was tested for Trypanocidal Activity in mice at 6 mg/kg; 32/45
Mus musculus [43] = assay: Compound was tested for Trypanocidal Activity in mice at 15 mg/kg; 0/10
Mus musculus [44] = assay: Compound was tested for Trypanocidal Activity in mice at 25 mg/kg; 0/5
Mus musculus [45] = assay: Compound was tested for Trypanocidal Activity in mice at 150 mg/kg; 0/5
Mus musculus [46] = assay: Compound was tested for Trypanocidal Activity in mice at 100 mg/kg; 0/5
Mus musculus [47] = assay: Compound was tested for Trypanocidal Activity in mice at 40 mg/kg; 1/5
Mus musculus [48] = assay: Compound was tested for Trypanocidal Activity in mice at 6 mg/kg; 9/20
Mus musculus [49] = assay: Compound was tested for Trypanocidal Activity in mice at 15 mg/kg; 16/20
Mus musculus [50] = assay: Compound was tested for Trypanocidal Activity in mice at 10 mg/kg; 14/20
Mus musculus [51] = assay: Compound was tested for Trypanocidal Activity in mice at 4 mg/kg; 0/5
Mus musculus [52] = assay: Compound was tested for Trypanocidal Activity in mice at 25 mg/kg; 7/10
Mus musculus [53] = assay: Compound was tested for Trypanocidal Activity in mice at 1.5 mg/kg; 0/15
Mus musculus [54] = assay: Compound was tested for Trypanocidal Activity in mice at 2.5 mg/kg; 3/20
Mus musculus [55] = assay: Compound was tested for Trypanocidal Activity in mice at 15 mg/kg; 9/10
Mus musculus [56] = assay: Compound was tested for Trypanocidal Activity in mice at 6 mg/kg; 14/20
Mus musculus [57] = assay: Compound was tested for Trypanocidal Activity in mice at 4 mg/kg; 11/20
Mus musculus [58] = assay: Compound was tested for Trypanocidal Activity in mice at 40 mg/kg; 10/10
Mus musculus [59] = assay: Compound was tested for Trypanocidal Activity in mice at 25 mg/kg; 8/10
Mus musculus [60] = assay: Compound was tested for Trypanocidal Activity in mice at 40 mg/kg; 0/10
Mus musculus [61] = assay: Compound was tested for Trypanocidal Activity in mice at 60 mg/kg; 2/5

**Q.** What does the source list for `C/C(=N\NC(=N)N)c1cc(/C(C)=N/NC(=N)N)cc(/C(C)=N/NC(=N)N)c1.Cl`?
**A.** Cures/total (Mus musculus [1]): 20; Cures/total (Mus musculus [2]): 9; Cures/total (Mus musculus [3]): 0; Cures/total (Mus musculus [4]): 0; Cures/total (Mus musculus [5]): 10; ED50 (Mus musculus [6]): 0.47 mg/kg; Cures/total (Mus musculus [7]): 19; Cures/total (Mus musculus [8]): 10; Mice cured (number) (Mus musculus [9]): 10; Cures/total (Mus musculus [10]): 20; Cures/total (Mus musculus [11]): 20; Cures/total (Mus musculus [12]): 0; Cures/total (Mus musculus [13]): 8; Cures/total (Mus musculus [14]): 4; Cures/total (Mus musculus [15]): 0

**Q.** `CC(=O)NCC(=O)O.N=C(N)c1ccc(/N=N/Nc2ccc(C(=N)N)cc2)cc1` [DIMINAZEN ACETURATE] was tested. Which Cures/total (Mus musculus [16]) did it give?
**A.** 23

**Q.** What about the Cures/total (Mus musculus [17]) of the same compound?
**A.** 3

**Q.** And the Cures/total (Mus musculus [18])?
**A.** 5

**Q.** And the Cures/total (Mus musculus [19])?
**A.** 19

**Q.** What about the Cures/total (Mus musculus [20]) of the same compound?
**A.** 3

**Q.** What about the Cures/total (Mus musculus [21]) of the same compound?
**A.** 9

**Q.** And the ED50 (Mus musculus [6])?
**A.** 0.24 mg/kg

**Q.** And the Cures/total (Mus musculus [22])?
**A.** 1

**Q.** What about the Cures/total (Mus musculus [23]) of the same compound?
**A.** 5

**Q.** What about the Cures/total (Mus musculus [24]) of the same compound?
**A.** 0

**Q.** And the Cures/total (Mus musculus [25])?
**A.** 6

**Q.** And the Cures/total (Mus musculus [26])?
**A.** 10

**Q.** What about the Cures/total (Mus musculus [27]) of the same compound?
**A.** 9

**Q.** What about the Cures/total (Mus musculus [28]) of the same compound?
**A.** 3

**Q.** And the Cures/total (Mus musculus [29])?
**A.** 5

**Q.** What about the Cures/total (Mus musculus [30]) of the same compound?
**A.** 28

**Q.** And the Cures/total (Mus musculus [31])?
**A.** 24

**Q.** And the Cures/total (Mus musculus [32])?
**A.** 5

**Q.** What about the Cures/total (Mus musculus [33]) of the same compound?
**A.** 10

**Q.** Which Cures/total (Mus musculus [34]) does the source give for `C/C(=N\NC(=N)N)c1cccc(/C(C)=N/NC(=N)N)c1.Cl` [BIS(GUANYLHYDRAZONE) ;2M HYDROCHLORIDE] here?
**A.** 0

**Q.** And the Cures/total (Mus musculus [35])?
**A.** 10

**Q.** What about the Cures/total (Mus musculus [36]) of the same compound?
**A.** 6

**Q.** And the Cures/total (Mus musculus [37])?
**A.** 9

**Q.** What about the Cures/total (Mus musculus [38]) of the same compound?
**A.** 24

**Q.** And the Cures/total (Mus musculus [39])?
**A.** 22

**Q.** What about the Cures/total (Mus musculus [40]) of the same compound?
**A.** 1

**Q.** What about the ED50 (Mus musculus [6]) of the same compound?
**A.** 4.2 mg/kg

**Q.** What about the Cures/total (Mus musculus [41]) of the same compound?
**A.** 7

**Q.** And the “Mice cured (number)” value (Mus musculus [9])?
**A.** 10

**Q.** What about the Cures/total (Mus musculus [42]) of the same compound?
**A.** 32

**Q.** How did the Cures/total (Mus musculus [4]) turn out when `C/C(=N\NC(=N)N)c1cccc(/C(C)=N/NC(=N)N)c1[N+](=O)[O-].Cl` was run?
**A.** 0

**Q.** What about the Cures/total (Mus musculus [43]) of the same compound?
**A.** 0

**Q.** And the Cures/total (Mus musculus [44])?
**A.** 0

**Q.** `C/C(=N\NC(=N)N)c1cc(/C(C)=N/NC(=N)N)c(C)nc1C.CS(=O)(=O)O.Cl.Cl` was tested. Which Cures/total (Mus musculus [45]) did it give?
**A.** 0

**Q.** And the Cures/total (Mus musculus [4])?
**A.** 0

**Q.** And the Cures/total (Mus musculus [46])?
**A.** 0

**Q.** What about the Cures/total (Mus musculus [12]) of the same compound?
**A.** 0

**Q.** And the Cures/total (Mus musculus [43])?
**A.** 0

**Q.** For `C/C(=N\NC(=N)N)c1cc(O)cc(/C(C)=N/NC(=N)N)c1.Cl`, which Cures/total (Mus musculus [47]) is on record?
**A.** 1

**Q.** What about the ED50 (Mus musculus [6]) of the same compound?
**A.** 7.3 mg/kg

**Q.** What about the Cures/total (Mus musculus [48]) of the same compound?
**A.** 9

**Q.** And the Cures/total (Mus musculus [49])?
**A.** 16

**Q.** What about the Cures/total (Mus musculus [50]) of the same compound?
**A.** 14

**Q.** What about the Cures/total (Mus musculus [12]) of the same compound?
**A.** 0

**Q.** And the Cures/total (Mus musculus [51])?
**A.** 0

**Q.** What about the Cures/total (Mus musculus [52]) of the same compound?
**A.** 7

**Q.** With `C/C(=N\NC(=N)N)c1cc(C)cc(/C(C)=N/NC(=N)N)c1.Cl` as the compound, how does the Cures/total (Mus musculus [53]) read?
**A.** 0

**Q.** And the Cures/total (Mus musculus [46])?
**A.** 0

**Q.** What about the ED50 (Mus musculus [6]) of the same compound?
**A.** 4.1 mg/kg

**Q.** What about the Cures/total (Mus musculus [54]) of the same compound?
**A.** 3

**Q.** And the Cures/total (Mus musculus [8])?
**A.** 10

**Q.** What about the Cures/total (Mus musculus [55]) of the same compound?
**A.** 9

**Q.** And the Cures/total (Mus musculus [12])?
**A.** 0

**Q.** What about the Cures/total (Mus musculus [56]) of the same compound?
**A.** 14

**Q.** What about the Cures/total (Mus musculus [57]) of the same compound?
**A.** 11

**Q.** What about the Cures/total (Mus musculus [58]) of the same compound?
**A.** 10

**Q.** What about the Cures/total (Mus musculus [59]) of the same compound?
**A.** 8

**Q.** How did the Cures/total (Mus musculus [46]) turn out when `C/C(=N\NC(=N)N)c1cc(I)cc(/C(C)=N/NC(=N)N)c1.Cl` was run?
**A.** 0

**Q.** And the Cures/total (Mus musculus [60])?
**A.** 0

**Q.** And the Cures/total (Mus musculus [61])?
**A.** 2
